# Shown are actives, neighbours in structure and some others; about 3.7% of the full set was active somewhere.
# KCNQ1 pot: potentiators or activators of human KCNQ1 potassium channel | CHO-K1 KCNQ1, thallium flux FluxOR fluorescence; stronger effect = higher value | B-score at 10 µM | P51787 | AID 2648 | actives 0.35% (n = 310,000);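 active = fluorescence ratio B-score, a plate-corrected score, at least three library SD, with initial intensity B-score within 5 SD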
#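 assay system = KCNQ1-transfected CHO-K1 cells | medium = assay buffer with matched DMSO | probe or stimulus = depolarizing K+/Tl+ stimulus, K2SO4 and Tl2SO4 each 12.5 mM in 5x stock | dosing = single dose | incubation = dye 90 min, compound 20 min, room temperature | detection = kinetic FluxOR fluorescence, 10 s baseline plus 110 s post-stimulus | evaluation = ratio B score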
# KCNK9 block: inhibitors of human KCNK9 two-pore domain potassium channel; B-score at 10 µM; HEK293 KCNK9, FluxOR thallium flux fluorescence; stronger effect = lower value; actives 1.2% (n = 310,000); Q9NPC2;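 active = ratio B-score over 3 SD below the library mean, with starting fluorescence within 5 SD of its mean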;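 also: negative B-score means less thallium flux so channel inhibition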
# Target sequence (Q9NPC2 whole entry, looked up, the tested form may be a part): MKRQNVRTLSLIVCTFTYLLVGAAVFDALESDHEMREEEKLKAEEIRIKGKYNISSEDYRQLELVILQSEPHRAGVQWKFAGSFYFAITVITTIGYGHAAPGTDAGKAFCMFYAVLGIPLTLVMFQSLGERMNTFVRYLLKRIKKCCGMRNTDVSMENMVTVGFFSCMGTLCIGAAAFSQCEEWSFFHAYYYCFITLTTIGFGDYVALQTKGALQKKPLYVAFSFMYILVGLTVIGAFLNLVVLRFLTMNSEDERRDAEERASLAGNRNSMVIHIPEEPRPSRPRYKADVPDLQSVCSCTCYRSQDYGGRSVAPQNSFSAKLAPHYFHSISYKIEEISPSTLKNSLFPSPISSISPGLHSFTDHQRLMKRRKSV
# hERG protect: shields human hERG channel from block by proarrhythmic agents. Q12809. CHO-hERG, FluxOR thallium flux, dofetilide IC70 present. activation (rescue from dofetilide block), less the hit threshold, % at 10 µM. actives 0.51% (n = 310,000). AID 1511;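 active = activation above the mean of controls blocked by dofetilide plus 5 SD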;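 also: thallium influx through hERG after potassium depolarization seen as dye fluorescence rise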
# KCNK3 block: human KCNK3 channel inhibition, primary screen | CHO-KCNK3 thallium flux, FluxOR fluorescence; stronger effect = lower value | B-score at 10 µM | actives 0.84% (n = 340,000) | AID 602410;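 active = B-score under library mean minus 4 SD, starting fluorescence ratio at most library mean plus 5 SD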;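 also: more negative B-score means stronger inhibition of thallium flux through KCNK3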
# KCNQ1 inh: human KCNQ1 channel inhibition. B-score at 10 µM. CHO-K1 KCNQ1, FluxOR thallium flux fluorescence; stronger effect = higher value. actives 1.3% (n = 310,000). AID 2642;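 active = compounds whose thallium flux B-score, printed positive for inhibition, exceeds three library SD while starting fluorescence stays within three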;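 also: channel opened by potassium depolarization with thallium stimulus after 20 min compound exposure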
# Kir21 block: blocks the mouse Kir2.1 inward-rectifier potassium channel | HEK293-Kir2.1, FluxOR thallium flux fluorescence; stronger effect = lower value | AID 1672 | B-score at 10 µM | actives 0.85% (n = 310,000);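 active = fluorescence ratio B-score at or below minus 3 SD of library scores, with starting-brightness B-score within 2 SD, cut at about -4.2 in these data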;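 also: channel flux triggered by added potassium and thallium sulfate stimulus; B-score of peak minus minimum fluorescence over baseline after thallium stimulus; more negative B-score means stronger Kir2.1 block with less thallium influx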
# The depositor's hits bear a star; i = inactive; / = no result shown.
SMILES,KCNQ1 pot,KCNK9 block,hERG protect,KCNK3 block,KCNQ1 inh,Kir21 block
CCOC(=O)c1cc(C#N)c(Oc2cccc(C(F)(F)F)c2)nc1-c1ccccc1,i,i,-13.1,i,6*,1
Cc1ccccc1OCC(=O)N=Nc1c(O)n(C)c2ccccc12,8*,i,0.0,i,i,-1.57
Cc1ccccc1C(=O)Nc1ccccc1NC(=O)c1ccccc1Br,i,i,-9.7,i,i,-1
COC(=O)C1=C(C)N=C2SC(C#N)=C(N)N2C1c1cc(OC)c(OC)c(OC)c1 (stereo unspecified),i,i,-4.7,i,i,0.39
COc1ccc(N(CC(=O)N2CCN(c3ccccc3)CC2)S(=O)(=O)c2ccc(C)cc2)cc1,i,i,-9.4,i,i,-0.3
Fc1ccc(COc2ccccc2CNCc2ccncc2)cc1,i,i,-4.0,i,i,-2.02
CCOC(=O)C1=C(C)N=C2c3ccccc3C(=O)C2C1c1ccc(Cl)cc1 (stereo unspecified),i,-8.01*,-2.4,-10.3*,i,-0.62
O=C(N/N=C/c1ccccn1)c1cc(-c2ccc(Br)cc2)nc2ccccc12,14*,i,-0.6,i,i,1.46
COCCNC(=O)c1c(CSc2ccccc2)noc1C(=O)NCc1ccccc1,i,i,-5.6,i,i,1.78
Cc1ccc(NS(=O)(=O)N2CCCCC2)cc1,/,/,/,i,/,/
O=C(N/N=C\c1ccc(-c2ccccc2[N+](=O)[O-])o1)C1COc2ccccc2O1 (stereo unspecified),i,-6.84*,-20.5,i,i,0.11
CC1(C)Cc2c(sc3c2c(=N)n(Cc2ccco2)c(=O)n3Cc2ccccc2)CO1,i,i,-7.4,i,i,-2.19
Cc1cc(C)n(CCOc2ccc(Cl)cc2Cl)n1,i,i,9.2*,i,i,-1.29
CC(C)(C)c1ccc(OCCCNCc2ccccc2)cc1,i,i,-23.6,i,i,-3.77
Cc1ccc(C(=O)N/C(=C/c2ccc(N(C)C)cc2)C(=O)NCC2CCCO2)cc1 (stereo unspecified),i,i,-2.6,i,i,-0.66
COc1ccc2nc(NC(=O)CCNC(=O)c3ccco3)sc2c1,/,/,/,i,/,/
CCN(C(=S)Nc1cccnc1)c1cccc2ccccc12,i,i,-14.9,i,i,-0.86
Cc1ccc(NC2CCCN(C(=O)CCN3CCCCO3)C2)cc1C (stereo unspecified),i,i,-6.2,i,i,0.41
CC(C)Oc1cccc(C(=O)Nc2ccccc2N2CCOCC2)c1,i,i,-5.2,i,i,0.53
O=C(O)c1ccc(N/N=C/C=C/c2ccc([N+](=O)[O-])o2)cc1,i,i,-4.5,i,i,-1.38
COc1ccc(-n2cc(-c3ccccc3)c3c(NN4CCOCC4)ncnc32)cc1,i,i,-25.3,i,9*,-0.16
CCOc1cccc2sc(N(CCN(C)C)C(=O)c3cc4ccccc4cc3OC)nc12,i,i,-10.9,i,9*,-1.63
Cc1ccc2cc(C#N)c(N3CCCN(C(=O)C4CCCO4)CC3)nc2c1C (stereo unspecified),i,i,-30.1,i,i,-5.66*
Cc1ccc(CN2CCSc3ccc(C(=O)NCCCN4CCOCC4)cc32)cc1,i,i,-16.8,i,i,-3.48
c1ccc(CNCCC(Cc2ccccc2)c2ccco2)cc1 (stereo unspecified),i,i,-13.7,i,i,-11.8*
SMILES,KCNQ1 pot,KCNK9 block,hERG protect,KCNK3 block,KCNQ1 inh,Kir21 block
Cc1cc(Cl)c(OCCOCCN2CCC(C)CC2)c(Br)c1,i,i,-7.9,i,i,-5.16*
CN(C)c1ccc(/C=C/c2nnnn2-c2ccccc2)cc1,i,i,-13.5,i,i,-0.15
CC1CCN(C(=O)C(C)c2ccc([N+](=O)[O-])cc2)CC1 (stereo unspecified),i,i,-7.8,i,i,-0.34
CCCCN(CC)C(=O)c1cc2cc3ccc(OC)cc3nc2o1,i,-6.74*,-10.5,i,i,2.96
Cc1c(Cl)cccc1NC(=S)N1CCCN(Cc2ccccc2F)C1,i,i,-16.0,i,i,-1.35
CCCCC1(Cc2ccc([N+](=O)[O-])cc2)C(=O)N(c2ccccc2)N(c2ccccc2)C1=O,i,i,-7.0,i,8*,0
Cc1ccc(Oc2ccccc2/C=C2\SC(=O)N(C)C2=O)cc1,i,i,-14.4,i,6*,-0.59
CC1(C)CC(=O)C(C(c2ccc(Br)cc2)C2C(=O)CC(C)(C)CC2=O)C(=O)C1,i,i,-4.9,i,i,-1.44
CC(C)(C)NC(=O)C(c1cccs1)N(Cc1ccco1)C(=O)c1csnn1 (stereo unspecified),i,i,-8.2,i,i,-2.58
O=C(O)/C=C/c1cn(-c2ccccc2)nc1-c1cccc([N+](=O)[O-])c1,i,i,-4.8,i,i,0.84
COCCOC(=O)c1c(C)oc2ccc(OCC=C(C)C)cc12,i,i,-0.9,-9.07*,i,0.31
O=C(Nc1ccc2oc(-c3cccnc3)nc2c1)c1ccc(Br)o1,i,i,-6.0,i,i,0.28
Cc1ccc(/C=N/N(Cc2ccccc2)c2ccccc2)o1,i,-6.8*,-6.8,i,i,-0.48
COc1ccc(OC)c(NC(=O)c2c(NC(=O)c3ccco3)sc3c2CCC3)c1,i,-7.54*,-9.1,/,i,0.77
O=C1C=CC2(O[C@H](c3ccccc3)[C@@H](c3ccccc3)O2)[C@H](Sc2ccccc2O)C1,/,/,/,i,/,/
O=C(O)CCn1nc(-c2ccc(F)cc2)cc(Cc2ccccc2)c1=O,i,i,-4.3,i,i,0.21
O=C(Nc1ccccc1)OCC(CN1CCCCC1)OC(=O)Nc1ccccc1 (stereo unspecified),/,/,/,i,/,/
COc1ccc(S(=O)(=O)NC(N)=NCCc2ccccc2)cc1,i,i,-5.0,i,i,0.08
COc1ccc(OCC(=O)NNC(=S)NC(=O)c2ccc(Br)o2)cc1,i,i,-8.3,i,i,-0.98
O=C(N/N=C/c1ccccn1)c1sc2ccccc2c1Cl,17*,i,3.8,i,i,-0.14
CCOc1ccc(CCN2C(=S)N([C@@H](CC(C)C)CN3CCCC3CN3C(=S)NC[C@@H]3CC(C)C)C[C@@H]2Cc2ccccc2)cc1 (stereo partly specified),/,/,/,i,/,/
O=C(CSc1nc2ccc([N+](=O)[O-])cc2[nH]1)NC1CCCCCC1,i,i,-12.2,i,14*,-0.87
